Measurements from ChEMBL document CHEMBL3580585, “The synthesis of sulforaphane analogues and their protection effect against cisplatin induced cytotoxicity in kidney cells” (2014).
Active and inactive are the calls of the source. The rule behind the calls is not given here.

How the values were obtained:
LLC-PK1 [1] = assay: Renoprotective activity against cisplatin-induced cytotoxicity in pig LLC-PK1 cells assessed as cell survival at 10 uM after 24 hrs by WST-1 assay in presence of 25 uM cisplatin (reference value: 60%); format: functional, Sus scrofa
Method in brief: (§1)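 Pig kidney LLC-PK1 cells were given 25 µM cisplatin to cause oxidative stress, alongside test compound in dose-response format, up to 10 µM, or up to 2.5 µM for analogues toxic at high doses. Survival was read by WST-1 assay […]. Potency was taken as the concentration giving more than 60% cell survival.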

LLC-PK1 [2] = assay: Renoprotective activity against cisplatin-induced cytotoxicity in pig LLC-PK1 cells assessed as cell survival at 2.5 uM after 24 hrs by WST-1 assay in presence of 25 uM cisplatin (reference value: 60%); format: functional, Sus scrofa; method in brief: as §1
LLC-PK1 [3] = assay: Renoprotective activity against cisplatin-induced cytotoxicity in pig LLC-PK1 cells assessed as decrease in apoptotic cells at 25 uM after 24 hrs by Tali image-based cytometer analysis in presence of cisplatin; format: functional, cell-based; conditions: Sus scrofa
Method in brief: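 LLC-PK1 cells were co-treated with cisplatin and test compound, then stained so that dead cells show red and apoptotic cells green. The percentage of apoptotic cells was counted on a Tali image-based cytometer.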

LLC-PK1 [4] = assay: Renoprotective activity against cisplatin-induced cytotoxicity in pig LLC-PK1 cells assessed as increase in cell survival at >1 uM by cell imaging analysis in presence of 25 uM cisplatin; format: functional, cell-based; conditions: Sus scrofa
LLC-PK1 [5] = assay: Renoprotective activity against cisplatin-induced cytotoxicity in pig LLC-PK1 cells assessed as decrease in cleaved caspase-3 level by western blot analysis in presence of 25 uM cisplatin; format: functional, cell-based; conditions: Sus scrofa
Method in brief: (§2)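 LLC-PK1 cells were exposed to cisplatin together with several concentrations of test compound. Phospho-JNK, p53 and cleaved caspase-3 protein levels were measured 24 h after cisplatin treatment.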

LLC-PK1 [6] = assay: Renoprotective activity against cisplatin-induced cytotoxicity in pig LLC-PK1 cells assessed as decrease in p53 level at 2.5 uM by western blot analysis in presence of 25 uM cisplatin; format: functional, cell-based; conditions: Sus scrofa; method in brief: as §2
LLC-PK1 [7] = assay: Renoprotective activity against cisplatin-induced cytotoxicity in pig LLC-PK1 cells assessed as decrease in phoshorylated JNK level by western blot analysis in presence of 25 uM cisplatin; format: functional, cell-based; conditions: Sus scrofa; method in brief: as §2

## C[S+]([O-])CCCCN=C=S (stereo not given) [SULFORAPHANE]
LLC-PK1 [1]
  Activity: >77%

## S=C=NCCc1ccc(N=C=S)cc1
LLC-PK1 [2]
  Activity: >80%

## S=C=NCc1cccc(Cl)c1
LLC-PK1 [2]
  Activity: >80%

## S=C=NCC(c1ccccc1)c1ccccc1
LLC-PK1 [2]
  Activity: 93%
LLC-PK1 [3]
  Activity: Active
LLC-PK1 [4]
  Activity: Active
LLC-PK1 [5]
  Activity: Dose-dependent effect
LLC-PK1 [6]
  Activity: Active
LLC-PK1 [7]
  Activity: Dose-dependent effect

## Oc1ccc(CCN=C=S)cc1
LLC-PK1 [2]
  Activity: >80%
